NOD2-RIPK2 inh – blocks binding of human NOD2 to RIPK2. actives 0.38% (n = 360,000). O43353. CHO BLA complementation NOD2-RIPK2, CCF4 ratio. inhibition, % at 4.98 µM; in the data active = inhibition above about 21%;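 also: 0% = vehicle only and 100% = reference blocker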
Target sequence (O43353 whole entry, looked up): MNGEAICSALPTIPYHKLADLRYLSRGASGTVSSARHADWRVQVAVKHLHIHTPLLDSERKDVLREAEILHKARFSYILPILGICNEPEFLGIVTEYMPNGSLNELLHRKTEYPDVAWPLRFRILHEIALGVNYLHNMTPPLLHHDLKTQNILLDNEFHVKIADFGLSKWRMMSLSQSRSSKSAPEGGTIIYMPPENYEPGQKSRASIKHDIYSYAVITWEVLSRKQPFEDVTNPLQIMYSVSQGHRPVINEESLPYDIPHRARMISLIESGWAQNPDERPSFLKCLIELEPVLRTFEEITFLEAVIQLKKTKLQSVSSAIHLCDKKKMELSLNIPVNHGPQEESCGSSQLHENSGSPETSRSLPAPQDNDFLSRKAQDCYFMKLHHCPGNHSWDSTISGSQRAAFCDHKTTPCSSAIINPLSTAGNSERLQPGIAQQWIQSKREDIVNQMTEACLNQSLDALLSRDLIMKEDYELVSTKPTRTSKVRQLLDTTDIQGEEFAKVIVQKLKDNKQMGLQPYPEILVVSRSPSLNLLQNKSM
TLR9-MyD88 inh – TLR9-MyD88 interaction inhibition; Q9NR96+Q99836; CHO BLA complementation TLR9-MyD88, CCF4 FRET ratio; inhibition, % at 4.98 µM; actives 0.21% (n = 340,000); AID 504734;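 active = inhibition above the mean over all tested compounds plus 3 SD, cut at about 21% in these data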;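 also: 0% = DMSO only wells and 100% = clavulanate BLA inhibitor control wells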
TLR4-MyD88 BLA – blocks binding of human TLR4 to MyD88 | O00206+Q99836 | HeLa CL3-4 TLR4/MyD88 BLA complementation, FRET ratio | inhibition, % at 8.4 µM | actives 0.18% (n = 200,000) | AID 861; in the data active = inhibition above about 25%;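 also: 0% = vehicle and 100% = reference inhibitor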
XBP1 UPR activ – adaptive UPR (XBP1) activation; CHO-XBP1 luciferase reporter, IRE1-XBP1 UPR activation, luminescence; percent of tunicamycin response, DMSO as zero; activation, % at 20 µM; actives 0.33% (n = 330,000); AID 463104;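 active = versus positive control, 20 µM dose yields 30% or more activation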;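 also: 100% = tunicamycin at 10 µg/mL and 0% = DMSO only wells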
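Material: CHO-XBP1 cells stably carrying IRE1-XBP1-driven luciferase reporter / Amount: 1000 cells per well / Compound: 20 µM, 1% DMSO / Times: 6 h treatment, 37 °C / Detection: luciferase luminescence / Measure: % activation of reporter signal versus tunicamycin and DMSO controls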
CHOP inhibitor – blocks CHOP induction under ER stress; CHO-K1 CHOP-promoter luciferase, tunicamycin-induced, 15-18 h; inhibition, % at 10 µM; actives 3.8% (n = 220,000); AID 2732;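 active = compounds that reduced the stress-induced luciferase reporter signal by more than about 70% of percent inhibition, limit read from the data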;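 also: 0% = tunicamycin plus vehicle and 100% = wells without tunicamycin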
CHOP UPR activ – apoptotic UPR (CHOP) activation; CHO-CHOP luciferase reporter, luminescence; percent of tunicamycin response over DMSO baseline; activation, % at 10 µM; actives 0.34% (n = 330,000);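 active = at 10 µM dose, activation of 40% or more, normalized to positive control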;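 also: 100% = tunicamycin at 10 µg/mL and 0% = DMSO alone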
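Test system: CHO-CHOP cells, stable luciferase reporter of PERK-eIF2a-CHOP signalling | Quantity: 500 CHO-CHOP cells per well | Buffer or medium: F12 plus 10% serum | Compound dosing: 10 µM single point, 0.5% DMSO | Schedule: 6 h compound treatment, 37 °C | Signal: Luciferase luminescence | Control set: Tunicamycin high control, DMSO low control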
Starred values were filed as active, the others as inactive; . = no result given. The sample as a whole holds a higher share of hits than the screen did.

SMILES	NOD2-RIPK2 inh	TLR9-MyD88 inh	TLR4-MyD88 BLA	XBP1 UPR activ	CHOP inhibitor	CHOP UPR activ
Cc1ccc(NS(=O)(=O)c2ccc(NC(=O)C(C)Sc3ccc(Cl)cc3)cc2)c(C)c1 (stereo not given)	-0.8	-3.5	-12.6	-2.1	82.6*	-2.7
COc1ccc(-c2cc(C(F)(F)F)nc(S(=O)(=O)CCC(=O)N3CCOCC3)n2)cc1	5.5	-5.8	10.3	-2.2	-27.6	0.9
O=C(Nc1ccccn1)c1sc2cccc(F)c2c1Cl	-5.3	-4.2	-3.5	-1.8	77.6*	-4.2
COc1ccccc1Nc1nc(-c2sc(NC(=O)c3ccccc3)nc2C)cs1	13.0	-0.7	-11.3	-0.2	35.6	-0.4
COc1cc(NC(=O)N2CCNC2=O)cc(C(=O)Nc2cccc(C(F)(F)F)c2)c1	10.0	5.3	.	8.4	74.5*	2.1
COc1ccc(-c2ccc(C(=O)NCC3CCOCC3)c3occc23)c(C)c1	7.0	.	.	.	.	.
CCOC(=O)C(C(=O)OCC)c1cc(Br)c2noc3c2c1C(=O)c1ccccc1-3	15.4	4.9	9.1	-11.2	110.5*	-6.7
Cc1cc(C)c2oc(-c3cccc(NC(=O)c4ccc(F)cc4)c3)nc2c1	-7.5	-3.0	-14.1	2.5	90.9*	-1.8
CCC(C(=O)Nc1nnc(-c2ccco2)s1)c1ccccc1 (stereo not given)	3.5	6.9	9.8	1.7	74.7*	1.3
COCCNC(=O)C1(C)CCN(C(=O)c2cccc(C)c2C)C1 (stereo not given)	3.2	.	.	.	.	.
COc1cc(NC(=O)N2CCc3nc(NCc4cccc(Oc5ccccc5)c4)ncc3C2)cc(OC)c1OC	-6.1	.	.	.	.	.
CCCCNC(=O)C(=O)N/N=C/c1ccc(OCC(=O)Nc2cccc(OC)c2)c(OC)c1	-3.8	3.5	11.6	-1.0	99.0*	2.1
COc1cc2c(cc1NC(=O)CSc1nc3ccc(C)cc3[nH]1)oc1ccccc12	.	.	13.7	-2.5	76.7*	2.8
Cc1ccc(S(=O)(=O)ON2C(=O)c3ccccc3C2=O)c(C)c1	-11.4	-7.2	-17.4	.	93.6*	.
CCC(C)C(Nc1ccc(C(=O)OC)cc1[N+](=O)[O-])C(=O)OC (stereo not given)	6.5	-0.7	-5.4	-0.3	89.2*	1.5
Cc1ccc([N+](=O)[O-])cc1-c1[nH]c(-c2ccc(O)c(O)c2)nc1-c1ccccc1	-17.2	1.1	-6.3	6.2	28.9	15.6
N#C/C(=C\c1cn(Cc2ccccc2C#N)c2ccccc12)C(=O)NCc1cccs1	.	.	-6.0	1.6	6.3	-0.8
CCC(=O)Nc1ccc(C(=O)OCc2ccc(Cl)c(Cl)c2)cc1	-5.0	-5.7	-19.5	-4.5	89.2*	-2.2
c1ccc(-c2csc3ncnc(NCc4ccccn4)c23)cc1	5.1	-5.3	.	4.7	42.0	-1.2
CCOC(=O)[C@]12CCC=C1N(Cc1ccc3c(c1)OCO3)C(=O)[C@H](CC(=O)N1CCCCC1)C2	-4.7	.	.	.	.	.
O=C(CSc1cccc[n+]1[O-])Nc1ccccc1Oc1ccccc1	11.5	8.3	4.7	14.9	-87.2	107.8*
Cc1cccc(NS(=O)(=O)c2cc(NC(=O)CC(=O)c3ccc([N+](=O)[O-])cc3)ccc2C)c1	.	.	-2.2	.	93.0*	.
COC(=O)c1ccc(NC(=S)N2CCN(Cc3cccc(C)c3)CC2)cc1	0.7	2.1	-1.6	0.6	88.9*	-1.7
CCCCCc1cc(=O)oc2c(C(CCN3CCCCC3)c3ccc4c(c3)OCO4)c(OC)cc(OC)c12 (stereo not given)	15.7	-0.1	.	3.4	87.5*	7.8
O=C(Cc1ccccc1)N/N=C/c1cc(Br)c(Br)o1	1.0	3.5	1.5	3.2	76.1*	1.7
SMILES	NOD2-RIPK2 inh	TLR9-MyD88 inh	TLR4-MyD88 BLA	XBP1 UPR activ	CHOP inhibitor	CHOP UPR activ
CSCCC(NC(=O)c1ccccc1Cl)C(=O)NCC(c1cccs1)N(C)C (stereo not given)	-11.3	-12.9	.	1.4	.	0.7
O=C(NCc1ccccc1)C1CCCN(c2cnccn2)C1 (stereo not given)	1.4	4.2	.	-3.9	.	4.1
CCOC(=O)/C(=C/c1ccc(OC(F)F)cc1)C1=Nn2c(nnc2-c2ccc(Cl)cc2)SC1	-4.4	-1.1	.	.	.	.
O=C(NCc1ccccc1)C(c1ccncc1)n1c(=O)c(-c2ccco2)nc2ccccc21 (stereo not given)	-8.7	.	.	.	.	.
O=C(Cc1coc2cc(O)ccc12)N1CCN(S(=O)(=O)c2ccc(Br)cc2)CC1	-3.8	3.6	.	.	.	.
OC(c1cccc(Cl)c1)c1nc(-c2cc3ccccc3o2)cs1 (stereo not given)	1.4	.	.	.	.	.

Bioassay records (PubChem BioAssay)
